The subject of assay [1] is Schistosoma mansoni. The experiment in a line: Inhibition of recombinant Schistosoma mansoni SmCB1 expressed in Pichia pastoris at 5 uM using Z-FR-AMC as substrate preincubated for 10 mins followed by substrate addition and measured at 23 sec interval for 30 mins by fluorimetric analysis relative to control. In outline:
(§1)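 SmCB1 (recombinant, 8 nM) in 0.1 M sodium acetate pH 5.5 with 0.01% Triton X-100 and 4 mM β-mercaptoethanol. Compound at 5 µM, either not pre-incubated or pre-incubated 10 min with enzyme. Z-FR-AMC 20 µM, fluorescence 340/440 nm every 23 s for 30 min. Inhibition is versus DMSO, with E-64 control; each condition in duplicate.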

Assay [2] relates to Schistosoma mansoni. Put plainly: Inhibition of recombinant Schistosoma mansoni SmCB1 expressed in Pichia pastoris at 5 uM using Z-FR-AMC as substrate and measured at 23 sec interval for 30 mins without preincubation by fluorimetric analysis relative to control. In a few lines:
as §1

The target of assay [3] is Rhodesain (Trypanosoma brucei rhodesiense) (UniProt Q95PM0). The experiment in a line: Inhibition of recombinant Trypanosoma brucei rhodesain expressed in Pichia pastoris at 5 uM using Z-FR-AMC as substrate and measured at 12 sec interval for 5 mins without preincubation by fluorimetric analysis relative to control. In a few lines:
(§2)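 Recombinant rhodesain or cruzain (1 nM) in 0.1 M sodium acetate pH 5.5, 0.01% Triton X-100, 1 mM β-mercaptoethanol. Compound at a single concentration, either without or after 10 min enzyme pre-incubation. Inhibition is relative to DMSO, with E-64 as positive control. Done in duplicate (primary screen) or triplicate.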

Assay [4] deals with Cruzipain (Trypanosoma cruzi) (UniProt P25779). The experiment in a line: Inhibition of recombinant Trypanosoma cruzi cruzain at 10 uM using Z-FR-AMC as substrate and measured at 12 sec interval for 5 mins without preincubation by fluorimetric analysis relative to control. In outline:
(§3)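 Recombinant rhodesain or cruzain (1 nM) in 0.1 M sodium acetate pH 5.5, 0.01% Triton X-100, 1 mM β-mercaptoethanol. Compound at a single concentration, either without or after 10 min enzyme pre-incubation. Z-FR-AMC 2.5 µM, read at 340/440 nm every 12 s for 5 min. Inhibition is relative to DMSO, with E-64 as positive control. Done in duplicate (primary screen) or triplicate.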

The target is the same in assay [5]. The experiment in a line: Inhibition of recombinant Trypanosoma cruzi cruzain at 10 uM using Z-FR-AMC as substrate preincubated for 10 mins followed by substrate addition and measured at 12 sec interval for 5 mins by fluorimetric analysis relative to control. The settings on record: time 15.0 min. In a few lines:
as §3

The target in assay [6] is Rhodesain (Trypanosoma brucei rhodesiense) (UniProt Q95PM0). The experiment in a line: Inhibition of recombinant Trypanosoma brucei rhodesain expressed in Pichia pastoris at 10 uM using Z-FR-AMC as substrate and measured at 12 sec interval for 5 mins without preincubation by fluorimetric analysis relative to control. In a few lines:
as §3

In assay [7] the target is Cruzipain (Trypanosoma cruzi) (UniProt P25779). Put plainly: Inhibition of recombinant Trypanosoma cruzi cruzain at 5 uM using Z-FR-AMC as substrate and measured at 12 sec interval for 5 mins without preincubation by fluorimetric analysis relative to control. In outline:
as §2

Assay [8] has as its target Rhodesain (Trypanosoma brucei rhodesiense) (UniProt Q95PM0). Put plainly: Inhibition of recombinant Trypanosoma brucei rhodesain expressed in Pichia pastoris at 5 uM using Z-FR-AMC as substrate preincubated for 10 mins followed by substrate addition and measured at 12 sec interval for 5 mins by fluorimetric analysis relative to control. The settings on record: time 15.0 min. In outline: as §2

Assay [9] has the same target. The experiment in a line: Inhibition of recombinant Trypanosoma brucei rhodesain expressed in Pichia pastoris at 10 uM using Z-FR-AMC as substrate preincubated for 10 mins followed by substrate addition and measured at 12 sec interval for 5 mins by fluorimetric analysis relative to control. The settings on record: time 15.0 min. In a few lines:
as §3

Assay [10] deals with Cruzipain (Trypanosoma cruzi) (UniProt P25779). Put plainly: Inhibition of recombinant Trypanosoma cruzi cruzain at 5 uM using Z-FR-AMC as substrate preincubated for 10 mins followed by substrate addition and measured at 12 sec interval for 5 mins by fluorimetric analysis relative to control. Conditions: time 15.0 min. In a few lines: as §2
Chain of Cruzipain (Trypanosoma cruzi) (P25779 123-467 limits assumed): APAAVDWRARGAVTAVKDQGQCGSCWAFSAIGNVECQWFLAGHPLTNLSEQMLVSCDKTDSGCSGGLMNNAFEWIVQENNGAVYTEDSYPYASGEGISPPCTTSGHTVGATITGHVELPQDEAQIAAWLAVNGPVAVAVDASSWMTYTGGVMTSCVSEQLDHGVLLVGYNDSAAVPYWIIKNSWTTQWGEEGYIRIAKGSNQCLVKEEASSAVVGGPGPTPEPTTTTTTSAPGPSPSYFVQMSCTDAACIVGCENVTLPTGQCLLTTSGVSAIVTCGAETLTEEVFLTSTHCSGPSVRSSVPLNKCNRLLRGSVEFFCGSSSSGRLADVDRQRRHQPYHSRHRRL
The test system of assay [11] is Trypanosoma brucei brucei. Put plainly: Trypanocidal activity against Trypanosoma brucei brucei Squib 427 assessed as reduction in parasite viability. In kind it is functional, organism-based.

Chain of Rhodesain (Trypanosoma brucei rhodesiense) (Q95PM0 1-450): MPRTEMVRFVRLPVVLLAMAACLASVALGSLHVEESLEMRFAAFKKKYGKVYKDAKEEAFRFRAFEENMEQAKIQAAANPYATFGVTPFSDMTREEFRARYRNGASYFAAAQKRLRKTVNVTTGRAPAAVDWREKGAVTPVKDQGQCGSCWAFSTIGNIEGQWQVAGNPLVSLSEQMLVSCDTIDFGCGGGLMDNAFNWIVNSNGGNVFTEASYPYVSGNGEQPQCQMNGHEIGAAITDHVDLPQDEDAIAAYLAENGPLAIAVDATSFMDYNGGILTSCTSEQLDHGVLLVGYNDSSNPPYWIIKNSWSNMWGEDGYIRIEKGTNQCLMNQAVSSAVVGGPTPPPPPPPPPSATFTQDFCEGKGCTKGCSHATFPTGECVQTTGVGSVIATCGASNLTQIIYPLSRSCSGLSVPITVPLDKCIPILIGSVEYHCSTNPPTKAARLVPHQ

For `CC1(c2ccccc2)Nc2ccccc2-c2nc3ccccc3n21` (stereo not drawn), the inhibition in the assay with Schistosoma mansoni [1] was 5.2%; in the assay on Schistosoma mansoni [2], 49.7%.
On to `CCOC(=O)c1c(C)n(-c2ccccc2)c2ccc(OC(=O)c3cc(OC)c(OC)c(OC)c3)cc12`, for which the inhibition was 38.5% in assay [3]; 10% in assay [4]; 19% in assay [5]; 4% in assay [6]; 36.8% in assay [7]; 74.4% in assay [8]. The inhibition in assay [9] stood at 14%; in [10], 51.7%.
On to `O=C1C2=C(Nc3ccccc3SC2c2ccccc2)c2ccccc21` (stereo not drawn), for which the inhibition was found to be 0.3% with Schistosoma mansoni [1] and 36.8% in the assay with Schistosoma mansoni [2].
`COc1ccc2sc(N(Cc3cccnc3)C(=O)c3ccc(C#N)cc3)nc2c1`: the inhibition in assay [3] is 50.7%; in [4], 9%; in assay [5], 7%; in [6], 10%; in assay [7], 53%; in assay [8] it was 76.9%. The inhibition in assay [9] was found to be 21%; in assay [10], 72.3%. In addition, the IC50 in assay [11] was determined as 32 µM.
Turning to `Cc1cc(NC(=O)C2c3ccccc3C(=O)N(CC(C)C)C2c2cccs2)no1` (stereo not drawn), the inhibition with Schistosoma mansoni [1] stood at 0%; in the assay with Schistosoma mansoni [2], 44.9%.
`COc1ccc(Br)cc1C1Nc2ccc3ccccc3c2C2=C1C(=O)CC(c1ccccc1)C2` (stereo not drawn): the inhibition came to 27.6% in assay [3]; 50% with Schistosoma mansoni [1]; 7% in [7]; 72.7% in assay [8]; 48.3% with Schistosoma mansoni [2]; 37.3% in assay [10].
In the case of `COc1cc(C(=O)ON=C(N)Cc2cccc3ccccc23)cc(OC)c1OC`, the inhibition in assay [3] is 0%; in assay [7], 14%; in [8], 46.8%; in [10] it was 51.1%.
Taken in the same sequence, the figures for `COc1cccc(C(=O)NC(c2ccc(C)cc2)c2cc(Cl)c3cccnc3c2O)c1` (stereo not drawn) were 31.4%, 8.7%, 43.9% and 54.5%.
Regarding `COc1ccc(C(=O)NC(c2ccc(Cl)cc2Cl)c2cc(Cl)c3cccnc3c2O)cc1` (stereo not drawn), the inhibition stood at 27.9% in assay [3], 77.6% in assay [7], 20.2% in assay [8] and 49.5% in assay [10].
Consider `COc1nc(Nc2ccc(C(C)C)cc2)nc(OC)n1`, for which the inhibition in assay [3] was 25.9%; in assay [7], 16.8%; in assay [8] it was 53.8%; in assay [10] it was 44.2%.
Taken in the same sequence, the figures for `CCOc1ccccc1CNC(=O)C1c2ccccc2C(=O)N(CC(C)C)C1c1cccs1` (stereo not drawn) were 34.3%, 45.6%, 71.4% and 55.7%.
`CCOC(=O)c1cnc2ccc(CC)cc2c1O`: the inhibition in assay [3] worked out at 0%; in assay [7] it was 6%; in assay [8], 52.4%; in assay [10] it was 5.8%.
In the same order, the values of `COc1ccc(C2c3ccc4ccccc4c3Oc3ncn(CCCn4ccnc4)c(=N)c32)cc1OC` (stereo not drawn) are 33.4%, 41.8%, 41% and 59.5%.
Taken in the same sequence, the figures for `Cc1ccnc(NC(c2cccc(OCc3ccccc3)c2)c2ccc3cccnc3c2O)c1` (stereo not drawn) were 0%, 6.7%, 16.2% and 51.3%.
In the case of `CCCOCc1cc(CN2CCN(c3cccc(Cl)c3)CC2)c(O)c2ncccc12`, the inhibition was determined as 36.4% in assay [3], 37.1% in assay [7], 87.6% in assay [8] and 75.3% in [10].
Taken in the same sequence, the figures for `O=C(NC1CCN(Cc2ccccc2)CC1)c1cc(-c2ccncc2)nc2ccc(Cl)cc12` were 20.9%, 15.2%, 41.2% and 56.5%.
Taken in the same sequence, the figures for `Fc1ccc2[nH]c3c(NCCCN4CCOCC4)ncnc3c2c1` were 17.6%, 50.7%, 41.6% and 63.9%.
For `Cc1ccc(CSCc2ccc(C(=O)NC3CC3)o2)cc1`, the inhibition with Schistosoma mansoni [1] worked out at 50%; with Schistosoma mansoni [2], 4.7%.
In the case of `CC(O)(c1ccc(Cl)cc1)C(CN1CCCCC1)c1ccccc1` (stereo not drawn), the inhibition in [3] was 13.9%; in [7], 11.9%; in assay [8], 50.4%; in assay [10], 54.1%.
With `Cc1ccc(CN2CCC(C(=O)Nc3ccc(-c4cc5ccccc5[nH]4)cc3)CC2)o1`, the results for the inhibition in the assay with Schistosoma mansoni [1] and in the assay on Schistosoma mansoni [2] were 73% and 9%, respectively.
In the case of `CCCCCC(=O)N1c2ccccc2N=C2CC(c3ccc(OC)c(OC)c3)CC(O)=C2C1c1ccc(C(F)(F)F)cc1` (stereo not drawn), the inhibition in assay [3] is 26.7%; in assay [7], 17%; in assay [8] it was 46.4%; in assay [10], 50.7%.
Taken in the same sequence, the figures for `Nc1ccc(-c2nc3cc(Oc4ccc(Oc5ccc6[nH]c(-c7ccc(N)cc7)nc6c5)cc4)ccc3[nH]2)cc1` were 13.3%, 88.6%, 78.2% and 91.5%.
For `COc1ccc(-c2cc3c(nn2)-c2ccccc2C3=O)cc1`, the inhibition in the assay with Schistosoma mansoni [1] is 38.5%; in the assay with Schistosoma mansoni [2], 13.6%.
For the molecule `COc1ccc(CNC(=O)c2cc3c(=O)n4ccccc4nc3n(CCc3ccccc3)c2=N)cc1`, the inhibition in [3] came to 43.5%; in assay [7] it was 45.7%; in [8], 66.9%; in assay [10], 69.9%.
In the same order, the values of `CCCCCCc1cc2cc(-c3csc(/C=C/c4ccccc4)n3)c(=O)oc2cc1O` are 28.6%, 8.9%, 51.2% and 38.3%.
Taken in the same sequence, the figures for `O=C(NC1CCN(Cc2ccccc2)CC1)c1cc(C(=O)NC2CCN(Cc3ccccc3)CC2)cc(C(=O)NC2CCN(Cc3ccccc3)CC2)c1` were 45.4%, 41%, 49.2% and 60.5%.
On to `COc1ccc(/C=C2/SC(=Nc3ccccc3)NC2=O)cc1`, for which the inhibition in assay [3] is 35.6%; in assay [7] it was 43.1%; in assay [8], 70.5%; in assay [10] it was 73.8%.
Regarding `CC(C)(C)c1ccc(O)c(CNC2CCCCC2)c1`, the inhibition with Schistosoma mansoni [1] is 48%; in the assay with Schistosoma mansoni [2] it was 4.1%.
On to `CCOc1ccc(C2N(C)c3ccccc3N2C)cc1`, for which the inhibition in assay [3] is 30.3%; in assay [7], 21.8%; in [8], 57.7%; in assay [10] it was 48.3%.
Taken in the same sequence, the figures for `COc1cc2c3cc1Oc1c(OC)c(OC)cc4c1C(Cc1ccc(O)c(c1)Oc1ccc(cc1)CC3N(C)CC2)N(C)CC4` (stereo not drawn) were 19.7%, 22.4%, 51.4% and 41.7%.
As to `CCOc1cc(Cl)c(C(C)NC(=O)c2cccc(OC)c2)cc1OCC` (stereo not drawn), the inhibition with Schistosoma mansoni [1] is 9.5%; in the assay with Schistosoma mansoni [2] it was 36.3%.
As to `Oc1ccc(C(=C(Cl)Cl)c2ccc(O)cc2)cc1`, the inhibition in [3] is 22.6%; in [7] it was 31.1%; in [8], 62.1%; in assay [10], 60.5%.
